Data set [1] concerns Mus musculus. Description: Phototoxicity in Swiss Albino mouse assessed as ear thickness at 140 mg/kg, po after 48 hrs of irradiation. Conditions: in vivo. Also on record: dose 140 mg/kg, route oral. The format is organism-based. In a few lines:
(§1)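 Female Swiss albino mice (~2 months, 20-25 g) were fasted ≥18 h and given 140 mg/kg orally by gavage; controls received 0.5% Na-CMC vehicle at 10 mL/kg. UVA started right after dosing, 4 h (~18 J/cm2). Ear thickness was measured before dosing and at 4, ~24, 48, 72 and 96 h, reported as mean of left and right ears ± SEM.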

The nature of data set [2]: Inhibition of Mycobacterium smegmatis DNA gyrase supercoiling activity. Also on record: species or system Mycolicibacterium smegmatis. The method in brief: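 Gyrase purified from M. smegmatis was preincubated with compound in DMSO (5% DMSO in reaction). 400 ng relaxed pUC18 was added in 35 mM Tris-HCl pH 7.5, 5 mM MgCl2, 25 mM K-glutamate, 2 mM spermidine, 2 mM ATP, BSA, tRNA and 5% glycerol, 1 h at 37 °C. Samples were heat-inactivated, run on 1% agarose in TAE, and ethidium-stained; IC50 was derived.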

In data set [3] the test system is Mus musculus. Description: Phototoxicity in Swiss Albino mouse assessed as ear erythema at 140 mg/kg, po after 48 hrs of irradiation. The format is organism-based. Also on record: dose 140 mg/kg, route oral. The note with it: in vivo.
In data set [4] the test system is Mus musculus. Description: Phototoxicity in Swiss Albino mouse assessed as ear erythema at 140 mg/kg, po after 24 hrs of irradiation. The format is organism-based. Also on record: dose 140 mg/kg, route oral. The note with it: in vivo.
Data set [5] deals with Mus musculus. Description: Phototoxicity in Swiss Albino mouse assessed as ear erythema at 140 mg/kg, po after 96 hrs of irradiation. Also on record: dose 140 mg/kg, route oral. The format is organism-based. Conditions: in vivo.
Data set [6] relates to Mus musculus. Description: Phototoxicity in Swiss Albino mouse assessed as ear thickness at 140 mg/kg, po after 96 hrs of irradiation. The format is organism-based. Also on record: dose 140 mg/kg, route oral. The note with it: in vivo. The method in brief: as §1
The subject of data set [7] is Mus musculus. Description: Phototoxicity in UV light irradiated Swiss Albino mouse assessed ear erythema at 140 mg/kg, po. Conditions: in vivo. The format is organism-based. Also on record: dose 140 mg/kg, route oral.
Data set [8] relates to Mus musculus. In words: Phototoxicity in Swiss Albino mouse assessed as ear thickness at 140 mg/kg, po after 24 hrs of irradiation. The format is organism-based. Conditions: in vivo. Also on record: dose 140 mg/kg, route oral. In a few lines:
as §1

For data set [9], the system named is Mus musculus. In words: Phototoxicity in Swiss Albino mouse assessed as ear erythema at 140 mg/kg, po after 4 hrs of irradiation. The format is organism-based. Also on record: dose 140 mg/kg, route oral. Conditions: in vivo.
The subject of data set [10] is Mus musculus. In words: Phototoxicity in Swiss Albino mouse assessed as ear thickness at 140 mg/kg, po after 72 hrs of irradiation. Also on record: dose 140 mg/kg, route oral. The note with it: in vivo. The format is organism-based. The method in brief:
as §1

The subject of data set [11] is Mus musculus. Description: Phototoxicity in Swiss Albino mouse assessed as ear erythema at 140 mg/kg, po after 72 hrs of irradiation. The format is organism-based. Also on record: dose 140 mg/kg, route oral. Conditions: in vivo.
Data set [12] has as its system Mycobacterium tuberculosis. Description: Antimycobacterial activity against Mycobacterium tuberculosis H37Rv by agar dilution method. The format is functional. In a few lines: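 MIC was determined by agar dilution, in duplicate.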
A further data set concerns Vero. In words: Cytotoxicity against Vero cells after 72 hrs by MTT assay. Conditions: Chlorocebus sabaeus. The format is cell-based. In a few lines: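 Vero cells were exposed to serially diluted compound up to 62.5 µg/mL for 72 h. Viability was read by cellular conversion of MTT to formazan (CellTiter 96 non-radioactive proliferation assay), and IC50 was derived.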

In data set [13] the test system is Mus musculus. Description: Phototoxicity in Swiss Albino mouse assessed as ear thickness at 140 mg/kg, po after 4 hrs of irradiation. The format is organism-based. Also on record: dose 140 mg/kg, route oral. The note with it: in vivo. In a few lines: as §1
The subject of data set [14] is Mycolicibacterium smegmatis. Description: Antimicrobial activity against Mycobacterium smegmatis by agar dilution method. The format is functional. The method in brief:
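Agar dilution against M. smegmatis ATCC 14468; MIC determined in duplicate.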

In data set [15] the test system is Mus musculus. In words: Phototoxicity in UV light irradiated Swiss Albino mouse assessed as ear thickness at 140 mg/kg, po. The format is organism-based. Also on record: dose 140 mg/kg, route oral. Conditions: in vivo. In a few lines:
as §1

Results on five molecules are retold here after ChEMBL document CHEMBL1138270, “Antimycobacterial activities of novel 1-(cyclopropyl/tert-butyl/4-fluorophenyl)-1,4-dihydro- 6-nitro-4-oxo-7-(substituted secondary amino)-1,8-naphthyridine-3-carboxylic acid” (J Med Chem, 2007).

≈ marks a conversion by molar mass, not a printed value. Bounds are passed on as bounds.

On to `O=C(O)c1cn2c(n1)CN(c1nc3c(cc1[N+](=O)[O-])c(=O)c(C(=O)O)cn3-c1ccc(F)cc1)CC2`, for which the Activity is reported as 0.32 mm in the data set on Mus musculus [1]; “Non-toxic” in the data set on Mus musculus [3]; “Toxic” in the data set with Mus musculus [4]; “Non-toxic” in the data set on Mus musculus [5]; 0.33 mm in the data set with Mus musculus [6]; “Non-toxic” in the data set with Mus musculus [7]. Further, the Activity in the data set on Mus musculus [8] is 0.33 mm; in the data set with Mus musculus [9], “Toxic”; in the data set with Mus musculus [10] it was 0.33 mm; in the data set with Mus musculus [11] it was “Non-toxic”; in the data set with Mus musculus [13], 0.32 mm; in the data set with Mus musculus [15], 0.27 mm. Moreover, the IC50 in data set [2] was over 202 µM; in the data set on Vero, over 126 µM. Moreover, the MIC was 0.38 µM (≈ 0.188 µg/mL) in data set [12] and 1.58 µM (≈ 0.781 µg/mL) in [14].
As for `O=C(O)c1cn(-c2ccc(F)cc2)c2nc(N3CCSCC3)c([N+](=O)[O-])cc2c1=O`, the Activity is on record as 0.26 mm in the data set on Mus musculus [1]; “Non-toxic” with Mus musculus [3]; “Non-toxic” in the data set on Mus musculus [4]; “Non-toxic” in the data set with Mus musculus [5]; 0.29 mm with Mus musculus [6]; “Non-toxic” in the data set with Mus musculus [7]. Besides, the Activity was 0.26 mm with Mus musculus [8]; “Non-toxic” with Mus musculus [9]; 0.29 mm with Mus musculus [10]; “Non-toxic” in the data set with Mus musculus [11]; 0.27 mm with Mus musculus [13]; 0.25 mm in the data set on Mus musculus [15]. In addition, the half-maximal inhibitory concentration (IC50) in [2] was over 232 µM; with Vero it was 72.6 µM. The MIC in data set [12] turned out to be 0.44 µM (≈ 0.189 µg/mL); in data set [14] it was 1.81 µM (≈ 0.779 µg/mL).
For `CC1CN(c2nc3c(cc2[N+](=O)[O-])c(=O)c(C(=O)O)cn3-c2ccc(F)cc2)CC(C)O1` (stereo not given), the Activity is on record as 0.27 mm in the data set on Mus musculus [1]; “Non-toxic” in the data set with Mus musculus [3]; “Non-toxic” in the data set with Mus musculus [4]; “Non-toxic” in the data set with Mus musculus [5]; 0.3 mm in the data set with Mus musculus [6]; “Non-toxic” with Mus musculus [7]. Moreover, the Activity with Mus musculus [8] was 0.28 mm; in the data set on Mus musculus [9], “Non-toxic”; in the data set on Mus musculus [10], 0.3 mm; in the data set with Mus musculus [11] it was “Non-toxic”; in the data set with Mus musculus [13] it was 0.25 mm; in the data set on Mus musculus [15], 0.26 mm. Moreover, the values for the concentration for half-maximal inhibition (IC50) (in data set [2]; with Vero) were 226 µM and 141 µM, respectively. The minimal inhibitory concentration (MIC) in data set [12] stood at 0.43 µM (≈ 0.19 µg/mL); in data set [14] it was 1.79 µM (≈ 0.792 µg/mL).
Consider `COc1ccc(CC2C3=C(CCCC3)CCN2c2nc3c(cc2[N+](=O)[O-])c(=O)c(C(=O)O)cn3C2CC2)cc1` (stereo not given), for which the Activity in the data set on Mus musculus [1] is on record as 0.38 mm; with Mus musculus [4] it was “Non-toxic”; in the data set with Mus musculus [5] it was “Non-toxic”; with Mus musculus [6], 0.33 mm; in the data set on Mus musculus [7], “Non-toxic”; with Mus musculus [8], 0.34 mm. Moreover, the Activity result in the data set with Mus musculus [9] is “Non-toxic”; with Mus musculus [10], 0.36 mm; with Mus musculus [11] it was “Non-toxic”; in the data set on Mus musculus [13] it was 0.34 mm; with Mus musculus [15], 0.33 mm. Besides, the 50% inhibitory concentration (IC50) turned out to be 56.5 µM in [2] and 118 µM with Vero. The MIC was 5.89 µM (≈ 3.13 µg/mL) in data set [12] and 1.47 µM (≈ 0.78 µg/mL) in data set [14].
Turning to `CCn1cc(C(=O)O)c(=O)c2cc(F)c(N3CCNC(C)C3)c(F)c21` (stereo not given) [LOMEFLOXACIN], the Activity in the data set on Mus musculus [1] is 0.53 mm; in the data set with Mus musculus [3], “Toxic”; in the data set on Mus musculus [4], “Toxic”; in the data set on Mus musculus [5] it was “Toxic”; in the data set with Mus musculus [6] it was 0.6 mm; with Mus musculus [7] it was “Toxic”. In addition, the Activity with Mus musculus [8] is given as 0.48 mm; in the data set with Mus musculus [9], “Toxic”; in the data set on Mus musculus [10], 0.64 mm; in the data set with Mus musculus [11], “Toxic”; in the data set on Mus musculus [13] it was 0.4 mm; in the data set on Mus musculus [15], 0.31 mm.
